In brackets after ≈: the same amount, converted by molar mass.
Key:
[1] = molecular target: T1, Fatty acid synthase (Homo sapiens, UniProt P49327); experiment: Inhibition of full length recombinant human FASN using acetyl-CoA/malonyl-CoA as substrate preincubated for 60 mins followed by substrate addition and measured after 90 mins in presence of NADPH
In short: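 Full-length recombinant human FASN. CoA released is detected as a fluorescent conjugate with the coumarin maleimide CPM. IC50 is the mean of at least two separate runs.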

[2] = Inhibition of ketoreductase (unknown origin); design: species or system Homo sapiens
[3] = Inhibition of enoyl reductase (unknown origin); design: species or system Homo sapiens
[4] = Inhibition of dehydratase (unknown origin); design: species or system Homo sapiens
[5] = Inhibition of thioesterase (unknown origin); design: species or system Homo sapiens
[6] = Stability in mouse liver microsomes assessed as compound remaining after 30 mins; format: ADME, Microsome; settings: read-out: Stability
In short: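 Mouse liver microsomes, 30-min incubation. Result expressed as percent of parent remaining.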

[7] = test system: PC-3; experiment: Antiproliferative activity against human PC3 cells after 96 hrs by MTT assay; format: functional, cell-based; settings: PC-3, 96 h
In short: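 PC3 prostate cancer cells grown in medium with 10% lipid-reduced serum, a condition in which growth depends on de novo lipogenesis, in the presence of inhibitor. Antiproliferative IC50 reported as the mean of at least two separate runs.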

[8] = molecular target: T1, Fatty acid synthase; experiment: Inhibition of FASN in human BT474 cells preincubated for 1 hr followed by [14C]-acetate addition and measured after 4 hrs by scintillation counting assay; format: cell-based
In short: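 BT474 breast cancer cells given 14C-acetate, which cellular FASN incorporates via acetyl-CoA into newly made radiolabeled palmitate. IC50 for blocking this incorporation is the mean of at least two separate runs.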

[9] = Kinetic solubility of compound at pH 7.4; format: physicochemical; settings: buffer, read-out: Kinetic_solubility
In short: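 Kinetic solubility measured at pH 7.4.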

[10] = AUC in mouse at mg/kg, po; format: ADME, organism-based; design: concentration or dose not given beside the values; settings: in vivo
In short: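 Mouse oral PK study at 5 mg/kg p.o., with plasma exposure taken as AUC0-8h.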

[11] = Intrinsic clearance in human liver microsomes; format: ADME, Microsome; settings: read-out: CLH
[12] = Intrinsic clearance in mouse liver microsomes; format: ADME, Microsome; settings: read-out: CLH
[13] = Toxicity in mouse assessed as drug tolerability administered as single dose; settings: in vivo
In short: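 Mice received a single oral (PO) dose of 5 mg/kg and were watched for acute toxicity to judge tolerability. Female Balb/c nude mice were used for the fluorobenzoxazole analogues. Tolerability was expressed as whether the single dose was tolerated or as a maximum tolerated dose.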

[14] = test system: MV4-11; experiment: Antiproliferative activity against human MV4-11 cells after 96 hrs by CellTiter-Glo reagent-based assay; format: functional, cell-based; settings: MV4-11, 96 h
In short: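 Antiproliferative activity measured in MV-411 cells. IC50 reported as the mean of at least two separate assay runs.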

[15] = Tmax in Balb/c nude mouse at 5 mg/kg, po; format: ADME, organism-based; settings: in vivo
In short: (§1)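 Female Balb/c nude mice (n=6) dosed orally at 5 mg/kg in PEG400/ethanol (9:1). Exposure measured over 8 h, giving Tmax, Cmax, AUC0-8h and %F.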

[16] = Cmax in Balb/c nude mouse at 5 mg/kg, po; format: ADME, organism-based; design: dose 5 mg/kg, route oral; settings: in vivo; in short: as §1
[17] = AUC (0 to 8 hrs) in Balb/c nude mouse at 5 mg/kg, po; format: ADME, organism-based; design: time < 8 hr, dose 5 mg/kg, route oral; settings: in vivo; in short: as §1
[18] = Oral bioavailability in Balb/c nude mouse at 5 mg/kg; format: ADME, organism-based; settings: in vivo; in short: as §1
[19] = Tmax in Sprague-Dawley rat at 5 mg/kg, po; format: ADME, organism-based; settings: in vivo
In short: (§2)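 Male Sprague-Dawley rats (n=3) given a single oral 5 mg/kg dose in PEG400/ethanol (9:1). Plasma followed over 24 h to give Tmax, Cmax, AUC0-24h and oral bioavailability (%F).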

[20] = Cmax in Sprague-Dawley rat at 5 mg/kg, po; format: ADME, organism-based; design: dose 5 mg/kg, route oral; settings: in vivo; in short: as §2
[21] = AUC (0 to 24 hrs) in Sprague-Dawley rat at 5 mg/kg, po; format: ADME, organism-based; design: dose 5 mg/kg, time < 24 hr, route oral; settings: in vivo; in short: as §2
[22] = Oral bioavailability in Sprague-Dawley rat at 5 mg/kg; format: ADME, organism-based; settings: in vivo; in short: as §2
[23] = test system: Mus musculus; experiment: In vivo inhibition of FASN in Harlan nude mouse xenografted with human MV411 cells assessed as increase in malonyl-CoA levels in tumors administered orally twice daily for 16 days and measured 4 hrs post last dose by LC-MS analysis; format: functional, organism-based
In short: (§3)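 Mice carrying subcutaneous MV-411 xenografts were randomized at […] tumor size into four groups (n=4). Groups received vehicle (PEG400/ethanol 9:1 v/v) or 5, 25 or 50 mg/kg twice daily. Tumors were taken 4 h after the last dose for malonyl-CoA measurement by LC-MS (one-way ANOVA vs vehicle). Tumor growth inhibition was assessed vs vehicle after 16 days.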

[24] = test system: MV4-11; experiment: Antitumor activity against human MV4-11 cells xenografted in Harlan nude mouse assessed as tumor growth inhibition at 25 mg/kg, po administered twice daily for 16 days and measured 4 hrs post last dose; format: functional; settings: MV4-11, po, read-out: TGI; in short: as §3
[25] = test system: MV4-11; experiment: Antitumor activity against human MV4-11 cells xenografted in Harlan nude mouse assessed as tumor growth inhibition at 50 mg/kg, po administered twice daily for 16 days and measured 4 hrs post last dose; format: functional; settings: MV4-11, po, read-out: TGI; in short: as §3
[26] = Stability in mouse hepatocytes after 1 hr; format: ADME, cell-based, Hepatocyte; settings: read-out: Stability
[27] = Stability in mouse liver S9 fraction after 1 hr; format: ADME, subcellular; settings: read-out: Stability
[28] = Toxicity in Balb/c nude mouse at 5 mg/kg, po administered as single dose; format: organism-based; settings: in vivo
In short: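 Female Balb/c nude mice observed for acute toxicity after a single oral 5 mg/kg dose.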

T1 sequence (P49327 whole entry): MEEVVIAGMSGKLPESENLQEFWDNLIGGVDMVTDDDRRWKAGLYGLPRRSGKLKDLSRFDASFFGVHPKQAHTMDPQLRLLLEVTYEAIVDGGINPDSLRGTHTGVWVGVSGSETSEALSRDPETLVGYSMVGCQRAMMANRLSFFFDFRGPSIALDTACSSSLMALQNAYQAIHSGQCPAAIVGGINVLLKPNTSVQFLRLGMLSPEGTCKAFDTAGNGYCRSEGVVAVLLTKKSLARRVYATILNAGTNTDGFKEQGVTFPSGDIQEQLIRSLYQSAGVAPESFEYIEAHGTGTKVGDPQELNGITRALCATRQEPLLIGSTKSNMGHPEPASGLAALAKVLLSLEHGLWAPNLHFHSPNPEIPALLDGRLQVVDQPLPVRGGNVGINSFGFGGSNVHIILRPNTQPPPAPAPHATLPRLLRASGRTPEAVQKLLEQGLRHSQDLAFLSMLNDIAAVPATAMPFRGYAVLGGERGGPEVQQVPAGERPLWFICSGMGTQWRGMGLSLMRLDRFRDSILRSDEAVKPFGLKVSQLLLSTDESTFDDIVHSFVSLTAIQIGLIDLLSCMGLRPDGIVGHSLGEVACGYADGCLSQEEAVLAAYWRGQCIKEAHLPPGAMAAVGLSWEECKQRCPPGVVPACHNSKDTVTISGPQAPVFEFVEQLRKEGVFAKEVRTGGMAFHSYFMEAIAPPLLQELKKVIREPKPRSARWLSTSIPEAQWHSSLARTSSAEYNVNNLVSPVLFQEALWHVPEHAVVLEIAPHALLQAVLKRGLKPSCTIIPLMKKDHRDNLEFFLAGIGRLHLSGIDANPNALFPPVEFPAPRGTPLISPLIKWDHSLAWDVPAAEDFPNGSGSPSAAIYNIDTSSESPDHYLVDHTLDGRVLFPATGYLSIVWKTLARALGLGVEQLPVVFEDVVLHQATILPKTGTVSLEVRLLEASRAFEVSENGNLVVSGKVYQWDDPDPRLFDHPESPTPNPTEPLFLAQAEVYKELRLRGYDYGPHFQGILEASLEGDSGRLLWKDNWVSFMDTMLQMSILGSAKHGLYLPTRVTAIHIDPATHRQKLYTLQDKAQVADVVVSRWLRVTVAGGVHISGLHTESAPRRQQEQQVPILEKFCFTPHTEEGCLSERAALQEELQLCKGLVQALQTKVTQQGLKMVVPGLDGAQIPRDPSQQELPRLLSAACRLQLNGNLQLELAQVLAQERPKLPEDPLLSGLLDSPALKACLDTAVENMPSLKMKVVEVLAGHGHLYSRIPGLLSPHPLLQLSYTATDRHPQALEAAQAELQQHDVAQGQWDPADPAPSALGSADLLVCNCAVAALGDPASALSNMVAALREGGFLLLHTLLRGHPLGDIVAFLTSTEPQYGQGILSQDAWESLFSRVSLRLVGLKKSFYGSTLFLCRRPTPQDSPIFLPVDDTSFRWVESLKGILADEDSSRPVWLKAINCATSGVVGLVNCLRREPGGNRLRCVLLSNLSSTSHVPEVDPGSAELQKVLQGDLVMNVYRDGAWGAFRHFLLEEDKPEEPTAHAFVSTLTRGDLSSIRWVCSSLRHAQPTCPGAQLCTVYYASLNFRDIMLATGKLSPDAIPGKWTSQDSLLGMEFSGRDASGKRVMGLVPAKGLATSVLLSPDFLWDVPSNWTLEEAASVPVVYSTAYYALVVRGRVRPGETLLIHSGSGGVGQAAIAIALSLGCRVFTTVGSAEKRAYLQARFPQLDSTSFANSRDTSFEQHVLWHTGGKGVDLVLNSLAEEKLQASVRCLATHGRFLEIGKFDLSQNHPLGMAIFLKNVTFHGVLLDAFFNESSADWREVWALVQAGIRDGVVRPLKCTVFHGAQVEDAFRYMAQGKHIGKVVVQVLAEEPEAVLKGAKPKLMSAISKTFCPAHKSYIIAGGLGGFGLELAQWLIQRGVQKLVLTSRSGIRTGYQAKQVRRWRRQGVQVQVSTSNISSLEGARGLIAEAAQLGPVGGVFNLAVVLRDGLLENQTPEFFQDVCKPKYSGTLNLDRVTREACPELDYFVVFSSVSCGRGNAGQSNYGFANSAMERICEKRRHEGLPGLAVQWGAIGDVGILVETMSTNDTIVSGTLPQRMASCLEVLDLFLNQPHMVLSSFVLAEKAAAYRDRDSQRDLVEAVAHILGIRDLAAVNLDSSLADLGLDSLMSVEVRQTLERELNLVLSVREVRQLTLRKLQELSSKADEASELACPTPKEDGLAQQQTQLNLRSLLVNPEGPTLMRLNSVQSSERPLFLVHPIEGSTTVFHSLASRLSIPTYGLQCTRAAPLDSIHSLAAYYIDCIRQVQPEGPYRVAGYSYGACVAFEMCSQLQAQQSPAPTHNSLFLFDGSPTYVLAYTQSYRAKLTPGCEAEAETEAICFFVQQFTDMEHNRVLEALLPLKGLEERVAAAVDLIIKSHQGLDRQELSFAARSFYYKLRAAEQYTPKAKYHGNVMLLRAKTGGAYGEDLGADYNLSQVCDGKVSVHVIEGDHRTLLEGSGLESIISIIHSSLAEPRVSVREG

SMILES: O=C(c1ccc(-c2ccccc2)cc1)N1CCN(C(=O)C2CCCO2)CC1 (racemic)
- IC50 [1]: 1140 nM
- IC50 [2]: 1800 nM
- IC50 [3]: > 50 µM
- IC50 [4]: > 50 µM
- IC50 [5]: > 50 µM

SMILES: O=C(c1ccc(-c2nc3ccccc3o2)cc1)N1CCN(C(=O)C2(O)CC2)CC1
- remaining at 0.5 h [6]: 109%
- IC50 [1]: 54 nM
- IC50 [7]: 15 nM
- IC50 [8]: 101 nM
- solubility kinetic [9]: 83 µM (≈ 32.5 µg/mL)
- AUC [10]: 28.7 µM·h
- microsomal CLint [11]: 7 µL/min/mg
- microsomal CLint [12]: 7 µL/min/mg
- MTD [13]: < 5 mg/kg

SMILES: O=C(c1ccc(-c2nc3ccc(F)cc3o2)cc1)N1CCN(C(=O)C2(O)CC2)CC1
- remaining at 0.5 h [6]: 100%
- IC50 [1]: 213 nM
- IC50 [7]: 47 nM
- IC50 [8]: 90 nM
- solubility kinetic [9]: 39 µM (≈ 16 µg/mL)
- IC50 [14]: 26 nM
- Tmax [15]: 2 h
- Cmax [16]: 8.4 µM
- AUC(0-t) at 8 h [17]: 46 µM·h
- bioavailability [18]: 95%
- Tmax [19]: 3 h
- Cmax [20]: 33 µM
- AUC(0-t) at 24 h [21]: 440 µM·h
- bioavailability [22]: 84%
- inhibition [23]: Dose-dependent effect
- inhibition in vivo at 25 mg/kg [24]: 32%
- inhibition in vivo at 50 mg/kg [25]: 50%
- remaining at 1 h [26]: 97%
- remaining at 1 h [27]: 83%
- AUC [10]: 46 µM·h
- Activity [28]: Non-Toxic

SMILES: O=C(c1ccc(-c2cc(Cl)ccc2F)cc1)N1CCN(C(=O)C2(O)CC2)CC1
- remaining at 0.5 h [6]: 66%
- IC50 [1]: 110 nM
- IC50 [7]: 138 nM
- IC50 [8]: 158 nM
- solubility kinetic [9]: 43 µM (≈ 17.3 µg/mL)

SMILES: O=C(c1ccc(-c2nc3cc(F)ccc3o2)cc1)N1CCN(C(=O)C2(O)CC2)CC1
- remaining at 0.5 h [6]: 93%
- IC50 [1]: 192 nM
- IC50 [7]: 52 nM
- IC50 [8]: 61 nM
- solubility kinetic [9]: 30 µM (≈ 12.3 µg/mL)
- Activity [28]: Toxic

SMILES: O=C(c1ccc(-c2ccc(Cl)cc2F)cc1)N1CCN(C(=O)C2(O)CC2)CC1
- remaining at 0.5 h [6]: 92%
- IC50 [1]: 110 nM
- IC50 [7]: 146 nM
- IC50 [8]: 336 nM
- solubility kinetic [9]: 33 µM (≈ 13.3 µg/mL)
- remaining at 1 h [26]: 84%
- remaining at 1 h [27]: 70%
- AUC [10]: 47.6 µM·h

SMILES: Cn1ncc2ccc(-c3ccc(C(=O)N4CCN(C(=O)C5(O)CC5)CC4)cc3)cc21
- remaining at 0.5 h [6]: 89%
- IC50 [1]: 26 nM
- IC50 [7]: 12 nM
- solubility kinetic [9]: 79 µM (≈ 32 µg/mL)
- remaining at 1 h [26]: 77%
- remaining at 1 h [27]: 75%
- AUC [10]: 9.8 µM·h
